Measured values from different studies.
Cell line: HeLa
Read-out: cell growth or viability

COC(=O)CN=c1scc(-c2ccccc2)n1-c1ccc(Cl)cc1
IC50 (MTT; 72 h): 17 µM

CC(=O)c1ccc(-c2cccc(NC(=O)CCc3cccc4c3B(O)OC4)c2)cc1
IC50 (ATP luminescence; 72 h): 0.858 µM

COc1cccc2c1C(=O)c1c(O)c3c(c(O)c1C2=O)C[C@@](O)(C(=O)CO)C[C@@H]3O[C@H]1C[C@H](N)[C@H](O)[C@H](C)O1
IC50 (MTT; 24 h): 1.2 µM

COc1ccc(-c2cc(=O)c3c(OC)cc(C)c(-c4c(C)cc(OC)c5c(=O)cc(-c6ccc(OC)cc6)oc45)c3o2)cc1
IC50 (MTT; 48 h): 41.4 µM

Oc1c(I)cc(I)c2cccnc12
IC50 (MTT; 48 h): > 100 µM

CC1(C)SC2C(NC(=O)C(NC(=O)C3=C(O)C(c4ccccc4)NC3=O)c3ccccc3)C(=O)N2C1C(=O)O (centres unmarked)
IC50 (ATP luminescence; 48 h): 47.6 µg/mL

COc1ccc(C(=O)O[C@@H]2CN3Cc4c(cc5c(c4OC)OCO5)[C@@]24C=C[C@H](OC)C[C@@H]34)cc1OC
IC50 (WST-1; 48 h): 4.8 µM

COc1cc(C)cc2oc(-c3ccc(C(F)(F)F)cc3)cc(=O)c12
IC50 (MTT; 48 h): > 100 µM

COc1ccc(OC)c(-c2c(C(=O)c3cc(OC)c(OC)c(OC)c3)sc3ccccc23)c1
IC50 (MTT; 72 h): > 10 µM

Oc1c(I)cc(Cl)c2cccnc12
IC50 (MTT; 48 h): 70.2 µM

COc1cc(OC)cc(C(=O)c2cc3c(-c4ccccc4)c(O)ccc3o2)c1
IC50: 15 µM

CC1(C)SC2C(NC(=O)C(NC(=O)C3=C(O)C(Cc4ccc(F)cc4)NC3=O)c3ccccc3)C(=O)N2C1C(=O)O (centres unmarked)
IC50 (ATP luminescence; 48 h): 123 µg/mL

COc1cc(OC)c2c(=O)cc(-c3ccccc3)oc2c1-c1c(OC)cc(OC)c2c(=O)cc(-c3ccccc3)oc12
IC50 (MTT; 48 h): 22.1 µM

c1cnc2c(c1)ccc1cccnc12
IC50 (MTT; 48 h): > 50 µM

NCCOc1cc(C(=O)Nc2cc(OCCN3CCCC3)c3ccccc3n2)nc(C(=O)Nc2cc(OCCN3CCCC3)c3ccccc3n2)c1
IC50 (ATP luminescence; 72 h): 0.3 µM

COc1cc(OC)cc(C(=O)c2cc3c(-c4ccccc4)c(OC)ccc3o2)c1
IC50: > 50 µM

COc1cccc2c1C(=O)c1c(O)c3c(c(O)c1C2=O)C[C@@](O)(C(=O)CO)C[C@@H]3O[C@H]1C[C@H](N)[C@H](O)[C@H](C)O1
IC50 (SRB): 0.46 µM

COc1ccc(-c2cc(=O)c3c(OC)cc(OC)c(-c4c(OC)cc(OC)c5c(=O)cc(-c6ccc(OC)cc6)oc45)c3o2)cc1
IC50 (MTT; 48 h): 39.5 µM

CC1(C)SC2C(NC(=O)C(NC(=O)C3=C(O)C(Cc4ccsc4)NC3=O)c3ccccc3)C(=O)N2C1C(=O)O (centres unmarked)
IC50 (ATP luminescence; 48 h): 58.9 µg/mL

COC1=C2C[C@@H](C)C[C@H](OC)[C@H](O)[C@@H](C)/C=C(\C)[C@H](OC(N)=O)[C@@H](OC)/C=C\C=C(/C)C(=O)NC(=CC1=O)C2=O
IC50 (MTT): 0.651 µM

COc1cc(OC)c2c(=O)cc(-c3ccc(Br)cc3)oc2c1
IC50 (MTT; 48 h): 85.8 µM

C#CCOc1cc(C(=O)Nc2cc(OCCCN)c3ccccc3n2)nc(C(=O)Nc2cc(OCCCN)c3ccccc3n2)c1
IC50 (ATP luminescence; 72 h): 3.6 µM

CC1(C)[C@@H](O)CC[C@]2(C)[C@H]3C(=O)C=C4[C@@H]5C[C@@](C)(C(=O)O)CC[C@]5(C)CC[C@@]4(C)[C@]3(C)CC[C@@H]12
IC50 (MTT; 48 h): 17.3 µM

Cc1c(O)c(=O)ccn1-c1cccc(C(=O)O)c1
IC50 (MTT; 72 h): 600 µM

COc1cc(C)c(-c2c(C)cc(OC)c3c(=O)cc(-c4ccc(C(F)(F)F)cc4)oc23)c2oc(-c3ccc(C(F)(F)F)cc3)cc(=O)c12
IC50 (MTT; 48 h): > 100 µM

C(C#CC1CC1)#CC1CC1
IC50 (MTT; 24 h): 14.5 µg/mL

CC(C)(C)Oc1ccc(CC2NC(=O)C(C(=O)NC(C(=O)NC3C(=O)N4C3SC(C)(C)C4C(=O)O)c3ccccc3)=C2O)cc1 (centres unmarked)
IC50 (ATP luminescence; 48 h): 59.3 µg/mL

CCCCCCC#CC#CCCCCCC
IC50 (MTT; 24 h): 36 µg/mL

O=C(O)CN1c2ccccc2Sc2ccccc21
IC50 (MTS): 13.2 µM

COc1cccc2c1C(=O)c1c(O)c3c(c(O)c1C2=O)C[C@@](O)(C(=O)CO)C[C@@H]3O[C@H]1C[C@H](N)[C@H](O)[C@H](C)O1
IC50 (MTT; 72 h): 3.62 µM

CC1CS(=O)(=O)CCN1/N=C/c1ccc([N+](=O)[O-])o1 (centres unmarked)
IC50: 43 µM

C[C@H](O)C(=O)CCCCCCC(=O)Nc1cccc(-c2cn(-c3ccccc3)nn2)c1
IC50 (XTT): 115 µM

CC1(C)SC2C(NC(=O)C(NC(=O)C3=C(O)C4CCCN4C3=O)c3ccccc3)C(=O)N2C1C(=O)O (centres unmarked)
IC50 (ATP luminescence; 48 h): 52.1 µg/mL

Nc1ccc(C#CC#Cc2ccc(N)cc2)cc1
IC50 (MTT; 24 h): 91.2 µg/mL

CN(C)CCCOc1cc(NC(=O)c2cc(Cl)cc(C(=O)Nc3cc(OCCCN(C)C)c4ccccc4n3)n2)nc2ccccc12
IC50 (ATP luminescence; 72 h): 1.6 µM

COc1ccc(-c2cc(=O)c3c(OC)cc(C)cc3o2)cc1
IC50 (MTT; 48 h): 28.4 µM

COc1ccccc1C(=O)c1cc2c(-c3ccccc3)c(O)ccc2o1
IC50: 24 µM

C#CCOc1ccc(C(=O)c2ccc(-c3cccc(NC(=O)CCc4cccc5c4B(O)OC5)c3)cc2)cc1
IC50 (ATP luminescence; 72 h): 4.4 µM

O=C(Nc1cc(OCCN2CCCC2)c2ccccc2n1)c1cc(OCc2ccc(F)cc2)cc(C(=O)Nc2cc(OCCN3CCCC3)c3ccccc3n2)n1
IC50 (ATP luminescence; 72 h): 13 µM

CC1NC(=O)C(C(=O)NC(C(=O)NC2C(=O)N3C2SC(C)(C)C3C(=O)O)c2ccccc2)=C1O (centres unmarked)
IC50 (ATP luminescence; 48 h): 106 µg/mL

NCCCOc1cc(NC(=O)c2cc(OCCN)cc(C(=O)Nc3cc(OCCCN)c4ccccc4n3)n2)nc2ccccc12
IC50 (ATP luminescence; 72 h): 13.7 µM

COc1cc(OC)c2c(=O)cc(-c3ccc(Br)cc3)oc2c1-c1c(OC)cc(OC)c2c(=O)cc(-c3ccc(Br)cc3)oc12
IC50 (MTT; 48 h): 96.1 µM

NCCOc1cc(NC(=O)c2cc(OCc3c[nH]nn3)cc(C(=O)Nc3cc(OCCN)c4ccccc4n3)n2)nc2ccccc12
IC50 (ATP luminescence; 72 h): 7.7 µM

C[C@@H](O)C(=O)CCCCC[C@@H]1NC(=O)[C@H]2CCCN2C(=O)[C@H](Cc2ccccc2)NC(=O)C(C)(C)NC1=O
IC50 (XTT): 0.17 µM
